# Assay results pooled from the literature.
# Compare with care: the assays were run in different laboratories.
# Target: Sodium-dependent noradrenaline transporter (SLC6A2, Homo sapiens, UniProt P23975)
test,setting,measurement,value,SMILES
"ligand displacement, radioligand",,Ki,3160 nM,CNC(=O)[C@@]12C[C@@H]1[C@@H](n1cnc3c(NCc4cccc(Cl)c4)nc(C#Cc4ccccc4)nc31)[C@H](O)[C@@H]2O
"ligand displacement, radioligand",cell membranes,Ki,> 10000 nM,CNc1nc(C#Cc2ccc(Cl)s2)nc2c1ncn2[C@H]1[C@H](O)[C@H](O)[C@]2(C(=O)OC)C[C@H]12
"cell-free assay, radioligand",,Ki,1400 nM,CCCCN1CCC(COC(=O)c2ccc(N)c(OCF)c2)CC1
"transporter uptake, inhibitor",,IC50,31600 nM,CCn1c(-c2nc3cc(C(=O)N4CCC[C@@H](N)C4)cc(OC)c3n2C)cc2cccnc21
"transporter uptake, inhibitor",,IC50,174 nM,Clc1ccc(C(c2ccccc2)c2nnnn2CCCN2CCC(Cc3ccccc3)CC2)cc1 (stereo not drawn)
"ligand displacement, radioligand",cell membranes,Ki,7320 nM,CCC(C)C(=O)[C@]12C(=O)[C@](CC=C(C)C)(C[C@H](CC=C(C)C)[C@@]1(C)CCC=C(C)C)C(=O)C(CC=C(C)C)=C2O (stereo partly drawn)
"ligand displacement, radioligand",,Ki,405 nM,OCCCN1CC[C@@H]2C[C@H]1c1cc(-c3ccc(C(F)(F)F)cc3)ccc12
"transporter uptake, inhibitor, radiometric",,IC50,> 10000 nM,CCOC(=O)[C@@]12C[C@@H]1[C@@H](n1ccc3c(NC)nc(C#Cc4ccc(Cl)s4)nc31)[C@H](O)[C@@H]2O
"transporter uptake, inhibitor",,IC50,39800 nM,CCn1c(-c2nc3ccc(C(=O)N4CCCC(N)C4)cc3n2C)cc2ccccc21 (stereo not drawn)
"transporter uptake, inhibitor",,IC50,424 nM,Clc1ccc(C(c2ccccc2)c2nnnn2CCCCN2CCC(CCc3ccccc3)CC2)cc1 (stereo not drawn)
"ligand displacement, radioligand",cell membranes,Ki,> 8400 nM,CCOC(=O)[C@@]12C[C@@H]1[C@@H](n1cnc3c(NC)nc(C#Cc4ccc(Cl)s4)nc31)[C@H](O)[C@@H]2O
"transporter uptake, inhibitor",,IC50,724 nM,Clc1ccc(CC2CCN(CCCCn3nnnc3C(c3ccccc3)c3ccccc3)CC2)cc1Cl
"cell-free assay, radioligand",,Ki,4860 nM,CCN(CC)c1ccc(C2Nc3ccc(C(=O)c4ccccc4)cc3NC3=C2C(=O)CC(C)(C)C3)cc1 (stereo not drawn)
"transporter uptake, inhibitor",,IC50,469 nM,Clc1ccc(C(c2ccc(Cl)cc2)c2nnnn2CCCCN2CCC(Cc3ccccc3)CC2)cc1
"ligand displacement, radioligand",,Ki,2800 nM,O[C@@H]1[C@H](O)[C@@H]2C[C@@H]2[C@H]1n1cnc2c(NCCc3ccccc3)nc(C#Cc3ccccc3)nc21
